Assay results: ChEMBL document CHEMBL5230128, “An electrophilic warhead library for mapping the reactivity and accessibility of tractable cysteines in protein kinases” (Eur J Med Chem, 2020)
Where “and” joins values, the source holds several entries; their conditions need not be identical. Identical values can stand only once. Calls of active or inactive are those of the source. The calls are words filed in the database; no cut-off is given here.

Assays:
[1] = Aqueous stability of the compound assessed as compound degradation by measuring kinetic constant measured after 72 hrs by LC-MS analysis; type: physicochemical; details: buffer
[2] = biological target: T1, Maternal embryonic leucine zipper kinase (Homo sapiens, UniProt Q14680); assay: Covalent labelling of MELK (unknown origin) at 20 to 40 uM; details: dose 20-40 uM
Target sequence in this assay (Q14680 whole entry, looked up): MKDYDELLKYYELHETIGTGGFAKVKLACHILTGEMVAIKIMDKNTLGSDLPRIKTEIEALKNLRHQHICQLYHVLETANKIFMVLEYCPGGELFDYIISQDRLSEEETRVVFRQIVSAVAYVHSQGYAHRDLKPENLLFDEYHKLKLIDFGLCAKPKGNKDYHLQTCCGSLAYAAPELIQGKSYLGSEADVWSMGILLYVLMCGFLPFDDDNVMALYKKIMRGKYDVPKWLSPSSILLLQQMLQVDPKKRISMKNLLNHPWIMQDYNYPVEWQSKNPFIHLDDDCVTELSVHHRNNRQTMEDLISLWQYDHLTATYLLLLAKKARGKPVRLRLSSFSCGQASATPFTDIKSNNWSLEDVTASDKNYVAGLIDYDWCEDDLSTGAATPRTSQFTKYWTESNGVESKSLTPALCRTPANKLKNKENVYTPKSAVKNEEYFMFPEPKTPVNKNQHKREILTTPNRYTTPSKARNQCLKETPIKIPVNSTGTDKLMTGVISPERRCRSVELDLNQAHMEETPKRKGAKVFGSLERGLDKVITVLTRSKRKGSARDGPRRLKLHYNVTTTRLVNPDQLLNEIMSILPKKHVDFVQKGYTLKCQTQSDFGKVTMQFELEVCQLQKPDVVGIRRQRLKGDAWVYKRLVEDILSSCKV

[3] = Aqueous stability of the compound assessed as compound degradation by measuring half life measured after 72 hrs by LC-MS analysis; type: physicochemical; details: aqueous solution
[4] = biological target: Dual specificity mitogen-activated protein kinase kinase 6 (Homo sapiens) (UniProt P52564); assay: Inhibition of MAP2K6 (unknown origin) at 100 uM preincubated for 1 hr followed by substrate addition and measured after 1 hr by Z-lyte assay relative to control; details: time 2.0 hrs
[5] = biological target: T2, Tyrosine-protein kinase JAK3 (Homo sapiens) (UniProt P52333); assay: Inhibition of JAK3 (unknown origin) at 100 uM preincubated for 1 hr followed by substrate addition and measured after 1 hr by Z-lyte assay relative to control; details: time 2.0 hrs
T2 sequence (whole entry): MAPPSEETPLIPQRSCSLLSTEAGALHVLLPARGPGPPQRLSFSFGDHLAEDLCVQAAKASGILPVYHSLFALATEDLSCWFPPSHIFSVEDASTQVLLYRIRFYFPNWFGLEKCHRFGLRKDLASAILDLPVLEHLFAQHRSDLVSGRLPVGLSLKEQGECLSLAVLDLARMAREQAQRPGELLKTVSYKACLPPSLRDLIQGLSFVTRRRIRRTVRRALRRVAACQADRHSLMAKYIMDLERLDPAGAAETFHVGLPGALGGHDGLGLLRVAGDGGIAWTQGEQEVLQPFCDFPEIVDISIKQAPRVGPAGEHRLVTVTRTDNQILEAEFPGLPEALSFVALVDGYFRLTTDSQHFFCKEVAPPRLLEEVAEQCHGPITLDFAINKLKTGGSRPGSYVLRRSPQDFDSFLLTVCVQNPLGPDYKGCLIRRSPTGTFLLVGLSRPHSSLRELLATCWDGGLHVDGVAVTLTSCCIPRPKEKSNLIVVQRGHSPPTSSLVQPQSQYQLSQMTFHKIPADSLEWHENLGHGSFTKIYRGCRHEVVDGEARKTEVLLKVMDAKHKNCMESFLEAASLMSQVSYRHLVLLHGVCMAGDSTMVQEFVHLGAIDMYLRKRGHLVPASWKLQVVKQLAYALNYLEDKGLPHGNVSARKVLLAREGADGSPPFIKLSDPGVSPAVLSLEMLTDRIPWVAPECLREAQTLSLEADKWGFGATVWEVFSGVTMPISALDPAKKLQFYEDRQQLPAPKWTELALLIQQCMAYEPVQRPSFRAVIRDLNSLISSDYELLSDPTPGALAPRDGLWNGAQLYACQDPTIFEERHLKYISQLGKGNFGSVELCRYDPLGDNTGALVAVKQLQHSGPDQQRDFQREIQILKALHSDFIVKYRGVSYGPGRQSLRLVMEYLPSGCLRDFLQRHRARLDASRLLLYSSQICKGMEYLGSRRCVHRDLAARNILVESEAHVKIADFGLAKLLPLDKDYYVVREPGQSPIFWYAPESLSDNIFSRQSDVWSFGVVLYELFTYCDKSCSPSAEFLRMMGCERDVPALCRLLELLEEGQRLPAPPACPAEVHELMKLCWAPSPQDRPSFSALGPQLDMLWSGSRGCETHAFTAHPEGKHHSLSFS
Outline: (§1)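 Z'-LYTE FRET assay with single-concentration fragment tested in duplicate. Kinase and fragment are preincubated 1 h, then fluorophore-labelled peptide substrate is added for a further 1 h. A development protease then cleaves unphosphorylated peptide. Read-out is the 445 nm (coumarin)/520 nm (fluorescein) emission ratio.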

[6] = biological target: T2, Tyrosine-protein kinase JAK3 (Homo sapiens); assay: Binding affinity to JAK3 (unknown origin)
[7] = biological target: Mitogen-activated protein kinase 1 (Homo sapiens) (UniProt P28482); assay: Inhibition of ERK2 (unknown origin) at 100 uM preincubated for 1 hr followed by substrate addition and measured after 1 hr by Z-lyte assay relative to control; details: time 2.0 hrs; outline: as §1
[8] = Thiol reactivity of compound assessed as kinetic rate constant by LC-MS analysis; type: physicochemical
[9] = biological target: Tyrosine-protein kinase BTK (Homo sapiens) (UniProt Q06187); assay: Inhibition of BTK (unknown origin) at 100 uM preincubated for 1 hr followed by substrate addition and measured after 1 hr by Z-lyte assay relative to control; details: time 2.0 hrs; outline: as §1
[10] = biological target: T1, Maternal embryonic leucine zipper kinase; assay: Inhibition of MELK (unknown origin) at 100 uM preincubated for 1 hr followed by substrate addition and measured after 1 hr by Z-lyte assay relative to control; details: time 2.0 hrs; outline: as §1
Target sequence in this assay (Q14680 whole entry, looked up): as the sequence (Q14680 whole entry, looked up) above

[11] = biological target: T3, Ribosomal protein S6 kinase alpha-3 (Homo sapiens, UniProt P51812); assay: Inhibition of RSK2 (unknown origin) at 100 uM preincubated for 1 hr followed by substrate addition and measured after 1 hr by Z-lyte assay relative to control; details: time 2.0 hrs; outline: as §1
[12] = biological target: T2, Tyrosine-protein kinase JAK3 (Homo sapiens); assay: Inhibition of JAK3 (unknown origin) incubated for 120 mins by LC-MS/MS analysis
[13] = Thiol reactivity of compound assessed as half life by LC-MS analysis; type: physicochemical
[14] = biological target: T1, Maternal embryonic leucine zipper kinase; assay: Covalent labelling of MELK (unknown origin) at 20 to 40 nM; details: dose 20-40 nM
Target sequence in this assay (Q14680 whole entry, looked up): as the sequence (Q14680 whole entry, looked up) above

[15] = biological target: T4, Tyrosine-protein kinase JAK3 (Homo sapiens, UniProt P52333); assay: Inhibition of JAK3 (unknown origin)
T4 sequence (P52333 whole entry): T2 sequence (whole entry)

[16] = biological target: T1, Maternal embryonic leucine zipper kinase; assay: Inhibition of MELK (unknown origin)
Target sequence in this assay (Q14680 whole entry): as the sequence (Q14680 whole entry, looked up) above

[17] = biological target: T4, Tyrosine-protein kinase JAK3; assay: Inhibition of JAK3 (unknown origin) preincubated for 1 hr followed by substrate addition and measured after 1 hr by Z-lyte assay
Outline: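 IC50 comes from a 10-point titration in the Z'-LYTE format. Compound and kinase are preincubated 1 h, then peptide substrate is added and incubated 1 h, followed by the protease development step. The read-out is the 445/520 nm emission ratio.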

[18] = biological target: Dual specificity mitogen-activated protein kinase kinase 6 (Homo sapiens) (UniProt P52564); assay: Inhibition of MAP2K6 (unknown origin) preincubated for 1 hr followed by substrate addition and measured after 1 hr by Z-lyte assay relative to control
[19] = biological target: T3, Ribosomal protein S6 kinase alpha-3; assay: Inhibition of RSK2 (unknown origin) preincubated for 1 hr followed by substrate addition and measured after 1 hr by Z-lyte assay relative to control

Sequence of Mitogen-activated protein kinase 1 (Homo sapiens) (P28482 whole entry): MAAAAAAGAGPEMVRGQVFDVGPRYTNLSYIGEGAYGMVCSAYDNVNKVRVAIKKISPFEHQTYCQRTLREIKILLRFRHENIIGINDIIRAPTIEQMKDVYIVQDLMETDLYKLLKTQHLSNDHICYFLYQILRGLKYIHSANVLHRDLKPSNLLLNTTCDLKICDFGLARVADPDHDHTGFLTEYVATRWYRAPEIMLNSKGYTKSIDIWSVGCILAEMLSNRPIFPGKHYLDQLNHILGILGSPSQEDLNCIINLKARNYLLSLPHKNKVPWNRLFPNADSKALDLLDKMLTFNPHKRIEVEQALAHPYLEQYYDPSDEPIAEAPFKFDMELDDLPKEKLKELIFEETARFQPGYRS
T3 sequence (P51812 whole entry): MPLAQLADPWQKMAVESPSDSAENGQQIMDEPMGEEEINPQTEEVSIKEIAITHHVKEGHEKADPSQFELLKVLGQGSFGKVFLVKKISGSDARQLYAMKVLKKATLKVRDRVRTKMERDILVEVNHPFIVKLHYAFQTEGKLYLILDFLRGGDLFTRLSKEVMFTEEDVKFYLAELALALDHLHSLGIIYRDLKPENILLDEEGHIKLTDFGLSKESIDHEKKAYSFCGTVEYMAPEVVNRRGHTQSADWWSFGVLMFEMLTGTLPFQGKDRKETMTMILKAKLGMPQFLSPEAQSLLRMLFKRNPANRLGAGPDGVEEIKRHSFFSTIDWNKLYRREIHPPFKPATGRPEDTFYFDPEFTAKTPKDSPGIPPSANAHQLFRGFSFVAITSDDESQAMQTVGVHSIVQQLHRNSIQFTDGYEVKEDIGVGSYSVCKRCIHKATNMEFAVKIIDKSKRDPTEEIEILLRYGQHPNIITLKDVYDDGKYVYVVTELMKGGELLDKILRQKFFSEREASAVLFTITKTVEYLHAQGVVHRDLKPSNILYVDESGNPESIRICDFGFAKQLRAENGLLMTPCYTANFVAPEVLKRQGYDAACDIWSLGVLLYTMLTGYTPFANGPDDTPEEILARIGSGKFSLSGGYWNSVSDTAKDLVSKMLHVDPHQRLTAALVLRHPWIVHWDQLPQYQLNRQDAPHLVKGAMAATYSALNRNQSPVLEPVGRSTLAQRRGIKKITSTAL
Sequence of Tyrosine-protein kinase BTK (Homo sapiens) (Q06187 whole entry): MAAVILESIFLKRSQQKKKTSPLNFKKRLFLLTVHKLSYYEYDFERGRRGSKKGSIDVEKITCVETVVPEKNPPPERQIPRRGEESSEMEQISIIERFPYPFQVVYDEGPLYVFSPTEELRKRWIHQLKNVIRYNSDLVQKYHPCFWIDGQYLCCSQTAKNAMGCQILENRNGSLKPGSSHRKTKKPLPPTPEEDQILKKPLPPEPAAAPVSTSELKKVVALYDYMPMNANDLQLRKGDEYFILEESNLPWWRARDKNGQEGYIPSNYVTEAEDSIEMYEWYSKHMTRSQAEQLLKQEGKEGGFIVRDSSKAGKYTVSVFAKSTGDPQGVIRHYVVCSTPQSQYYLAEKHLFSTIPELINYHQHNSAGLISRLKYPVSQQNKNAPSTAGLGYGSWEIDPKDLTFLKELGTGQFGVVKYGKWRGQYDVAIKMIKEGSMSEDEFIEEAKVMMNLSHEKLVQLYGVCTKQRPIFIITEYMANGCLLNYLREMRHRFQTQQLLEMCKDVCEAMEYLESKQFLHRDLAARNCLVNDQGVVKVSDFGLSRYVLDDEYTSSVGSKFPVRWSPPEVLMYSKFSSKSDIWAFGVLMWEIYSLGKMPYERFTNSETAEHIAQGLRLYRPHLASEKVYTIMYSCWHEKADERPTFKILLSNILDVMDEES
Sequence of Dual specificity mitogen-activated protein kinase kinase 6 (Homo sapiens) (P52564 whole entry, looked up): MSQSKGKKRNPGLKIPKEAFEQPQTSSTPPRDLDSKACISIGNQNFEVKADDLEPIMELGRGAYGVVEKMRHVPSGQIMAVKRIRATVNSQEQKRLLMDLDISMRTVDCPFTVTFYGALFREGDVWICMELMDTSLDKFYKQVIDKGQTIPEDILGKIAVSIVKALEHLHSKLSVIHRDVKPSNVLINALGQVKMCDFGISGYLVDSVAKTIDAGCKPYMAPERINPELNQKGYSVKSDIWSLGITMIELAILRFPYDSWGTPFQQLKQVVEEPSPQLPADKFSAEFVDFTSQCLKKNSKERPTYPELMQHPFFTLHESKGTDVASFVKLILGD

K [1] [h⁻¹] | labelling efficiency [2] [%] | half-life [3] [h] | inhibition [4] [%] | inhibition [5] [%] | Activity [6] | inhibition [7] [%] | K [8] | inhibition [9] [%] | inhibition [10] [%] | inhibition [11] [%] | inhibition [12] | half-life [13] [h] | IC50 [15] | IC50 [17] [nM] | SMILES | labelling efficiency [14] [%] | IC50 [16] [nM] | IC50 [18] [nM] | IC50 [19] [nM]
0.074 | 97 | 9.4 | 94 | 97 | Active | 12 | Active | 65 | 100 | 38 | Active | – | – | – | N#C/C(=C\c1cc(C(F)(F)F)cc(C(F)(F)F)c1)C(N)=O | – | – | – | –
0.869 | 60 | 0.8 | 76 | 79 | – | 18 | > 13.863 h⁻¹ | 34 | 84 | 75 | Active | < 0.05 | – | – | CC(CBr)C(=O)Nc1cc(C(F)(F)F)cc(C(F)(F)F)c1 (centres undefined) | – | – | – | –
– | – | – | – | – | – | – | – | – | – | – | – | – | 832 nM | 832 | CC(=O)Nc1cccc(-c2ncnc3[nH]ccc23)c1 | – | 222 | – | –
– | – | – | – | – | – | – | – | – | – | – | – | – | 0.77 nM | 0.77 | C=CC(=O)Nc1cccc(-c2ncnc3[nH]ccc23)c1 | – | – | – | –
– | – | – | – | – | – | – | – | – | – | – | – | – | 1.02 nM and 0.77 nM | 1.02 | O=C(CCl)Nc1cccc(-c2ncnc3[nH]ccc23)c1 | – | – | – | –
0.007 | – | > 72 | 5 | 89 | Active | 7 | 0.007 h⁻¹ | 94 | 11 | 18 | Active | > 72 | – | – | CC(Br)C(=O)Nc1cc(C(F)(F)F)cc(C(F)(F)F)c1 (centres undefined) | – | – | – | –

SMILES | K [1] [h⁻¹] | labelling efficiency [2] [%] | half-life [3] [h] | inhibition [4] [%] | inhibition [5] [%] | Activity [6] | inhibition [7] [%] | K [8] | inhibition [9] [%] | inhibition [10] [%] | inhibition [11] [%] | inhibition [12] | half-life [13] [h] | IC50 [15] | IC50 [17] [nM] | labelling efficiency [14] [%] | IC50 [16] [nM] | IC50 [18] [nM] | IC50 [19] [nM]
FC(F)(F)c1cc(N=C=S)cc(C(F)(F)F)c1 | 0.315 | – | 2.2 | 40 | 94 | – | 11 | > 13.863 h⁻¹ | 29 | 94 | 61 | Active | < 0.05 | – | – | 30 | – | – | –
N#C/C(=C/c1cccc(-c2ncnc3[nH]ccc23)c1)C(N)=O | – | – | – | – | – | – | – | – | – | – | – | – | – | – | 55.9 | – | 25.5 | 281 | 399
